Measured values published in ChEMBL document CHEMBL5058577, “EUbOPEN Chemogenomics Library 2 (Multiplex)” (2022).

Tested on: Fibroblast
Experiment: Multiplex assay against human fibroblast
Type: toxicity, cell-based
Summary of the method: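 On a CQ1 microscope at 37°C and 5% CO2, live cells were imaged after compound addition. They had been stained at seeding with Hoechst33342, BioTracker Green Microtubule Cytoskeleton Dye, MitoTracker Red and Annexin V Alexa Fluor 680. CellPathfinder machine-learning gating assigned cells to Hoechst high-intensity objects or normal cells, normal cells to healthy, pyknosed or fragmented nuclei, and pyknosed cells to mitotic or apoptotic. Tubulin, mitochondrial-mass and membrane-permeability phenotypes are per cents of healthy-nucleus cells.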

[1] = 12 h, 1 µM, compound concentration 1 uM, replicate 1
[2] = 12 h, 1 µM, compound concentration 1 uM, replicate 2
[3] = 12 h, 10 µM, compound concentration 10 uM, replicate 1
[4] = 12 h, 10 µM, compound concentration 10 uM, replicate 2
[5] = 24 h, 1 µM, compound concentration 1 uM, replicate 1
[6] = 24 h, 1 µM, compound concentration 1 uM, replicate 2
[7] = 24 h, 10 µM, compound concentration 10 uM, replicate 1
[8] = 24 h, 10 µM, compound concentration 10 uM, replicate 2
[9] = 48 h, 1 µM, compound concentration 1 uM, replicate 1
[10] = 48 h, 1 µM, compound concentration 1 uM, replicate 2
[11] = 48 h, 10 µM, compound concentration 10 uM, replicate 1
[12] = 48 h, 10 µM, compound concentration 10 uM, replicate 2

## Cc1cccc(NC(=O)CN2CCC(c3ccccn3)CC2)c1.Cl.Cl
[1]
  Population Apoptotic (%): 47%
  Population Fragmented Nuclei (%): 16%
  Population Healthy Nuclei (%): 70%
  Population Hoechst High Intensity Objects (%): 4%
  Population Membrane Permeable-Phenotype (%): 0%
  Population Mitochondria Different-Phenotype (%): 6%
  Population Mitotic Cells (%): 52%
  Population Normal (%): 95%
  Population Pyknosed Nuclei (%): 12%
  Population Tubulin-Different-Phenotype (%): 34%
  Total Cell Count: 140
[2]
  Population Apoptotic (%): 33%
  Population Fragmented Nuclei (%): 25%
  Population Healthy Nuclei (%): 55%
  Population Hoechst High Intensity Objects (%): 6%
  Population Membrane Permeable-Phenotype (%): 2%
  Population Mitochondria Different-Phenotype (%): 5%
  Population Mitotic Cells (%): 66%
  Population Normal (%): 93%
  Population Pyknosed Nuclei (%): 19%
  Population Tubulin-Different-Phenotype (%): 35%
  Total Cell Count: 232
[3]
  Population Apoptotic (%): 59%
  Population Fragmented Nuclei (%): 8%
  Population Healthy Nuclei (%): 78%
  Population Hoechst High Intensity Objects (%): 10%
  Population Membrane Permeable-Phenotype (%): 1%
  Population Mitochondria Different-Phenotype (%): 7%
  Population Mitotic Cells (%): 40%
  Population Normal (%): 89%
  Population Pyknosed Nuclei (%): 13%
  Population Tubulin-Different-Phenotype (%): 36%
  Total Cell Count: 229
[4]
  Population Apoptotic (%): 34%
  Population Fragmented Nuclei (%): 45%
  Population Healthy Nuclei (%): 30%
  Population Hoechst High Intensity Objects (%): 2%
  Population Membrane Permeable-Phenotype (%): 6%
  Population Mitochondria Different-Phenotype (%): 10%
  Population Mitotic Cells (%): 65%
  Population Normal (%): 98%
  Population Pyknosed Nuclei (%): 23%
  Population Tubulin-Different-Phenotype (%): 56%
  Total Cell Count: 100
[5]
  Population Apoptotic (%): 50%
  Population Fragmented Nuclei (%): 18%
  Population Healthy Nuclei (%): 70%
  Population Hoechst High Intensity Objects (%): 2%
  Population Membrane Permeable-Phenotype (%): 0%
  Population Mitochondria Different-Phenotype (%): 8%
  Population Mitotic Cells (%): 50%
  Population Normal (%): 97%
  Population Pyknosed Nuclei (%): 10%
  Population Tubulin-Different-Phenotype (%): 25%
  Total Cell Count: 134
[6]
  Population Apoptotic (%): 40%
  Population Fragmented Nuclei (%): 26%
  Population Healthy Nuclei (%): 53%
  Population Hoechst High Intensity Objects (%): 4%
  Population Membrane Permeable-Phenotype (%): 4%
  Population Mitochondria Different-Phenotype (%): 6%
  Population Mitotic Cells (%): 59%
  Population Normal (%): 95%
  Population Pyknosed Nuclei (%): 19%
  Population Tubulin-Different-Phenotype (%): 30%
  Total Cell Count: 239
[7]
  Population Apoptotic (%): 64%
  Population Fragmented Nuclei (%): 11%
  Population Healthy Nuclei (%): 81%
  Population Hoechst High Intensity Objects (%): 7%
  Population Membrane Permeable-Phenotype (%): 0%
  Population Mitochondria Different-Phenotype (%): 11%
  Population Mitotic Cells (%): 35%
  Population Normal (%): 92%
  Population Pyknosed Nuclei (%): 6%
  Population Tubulin-Different-Phenotype (%): 38%
  Total Cell Count: 217
[8]
  Population Apoptotic (%): 42%
  Population Fragmented Nuclei (%): 45%
  Population Healthy Nuclei (%): 34%
  Population Hoechst High Intensity Objects (%): 0%
  Population Membrane Permeable-Phenotype (%): 11%
  Population Mitotic Cells (%): 57%
  Population Normal (%): 100%
  Population Pyknosed Nuclei (%): 20%
  Population Tubulin-Different-Phenotype (%): 50%
  Total Cell Count: 105
[9]
  Population Apoptotic (%): 80%
  Population Fragmented Nuclei (%): 25%
  Population Healthy Nuclei (%): 63%
  Population Hoechst High Intensity Objects (%): 3%
  Population Membrane Permeable-Phenotype (%): 1%
  Population Mitochondria Different-Phenotype (%): 3%
  Population Mitotic Cells (%): 20%
  Population Normal (%): 96%
  Population Pyknosed Nuclei (%): 11%
  Population Tubulin-Different-Phenotype (%): 28%
  Total Cell Count: 138
[10]
  Population Apoptotic (%): 60%
  Population Fragmented Nuclei (%): 31%
  Population Healthy Nuclei (%): 55%
  Population Membrane Permeable-Phenotype (%): 4%
  Population Mitotic Cells (%): 39%
  Population Pyknosed Nuclei (%): 12%
  Population Tubulin-Different-Phenotype (%): 35%
  Total Cell Count: 229
[11]
  Population Apoptotic (%): 76%
  Population Fragmented Nuclei (%): 17%
  Population Healthy Nuclei (%): 75%
  Population Hoechst High Intensity Objects (%): 7%
  Population Membrane Permeable-Phenotype (%): 2%
  Population Mitochondria Different-Phenotype (%): 5%
  Population Mitotic Cells (%): 23%
  Population Normal (%): 92%
  Population Pyknosed Nuclei (%): 7%
  Population Tubulin-Different-Phenotype (%): 44%
  Total Cell Count: 238
[12]
  Population Apoptotic (%): 28%
  Population Fragmented Nuclei (%): 54%
  Population Healthy Nuclei (%): 39%
  Population Hoechst High Intensity Objects (%): 1%
  Population Mitochondria Different-Phenotype (%): 16%
  Population Mitotic Cells (%): 71%
  Population Normal (%): 98%
  Population Pyknosed Nuclei (%): 6%
  Population Tubulin-Different-Phenotype (%): 61%
  Total Cell Count: 109
